To fix the notation:
B1: tRNA (parent)
chain: GUUCCGUUGGCGUAAUGGUAACGCGUCUCCCUCCUAAGGAGAAGACUGCGGGUUCGAGUCCCGUACGGAACG

Fewer inactive variants are shown than the library holds.

Consider 167 variants from the RNAGym collection of RNA variant scans (doi:10.1126/science.aae0568).

In the series the parent is B1. Nature of the series: yeast fitness relative to wild type (ratio to wild type); higher = fitter; tRNA-Arg(CCU), competitive growth, 37 C, YPD. The procedure, abridged: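 For this measurement, the tRNA-Arg(CCU) gene was varied by chemical synthesis at a 3% per-site mutation rate across 69 sites, and each variant was placed at the native genomic locus in Saccharomyces cerevisiae. The pooled strains went through a 24-hour competition in YPD at 37°C in six parallel replicates, with amplicons from start and end populations read by 100-nucleotide paired-end sequencing. Darwinian fitness relative to wild type followed from the change in each genotype's frequency. Genotypes needed ≥ 100 starting reads, and estimates < 0.5 were set to 0.5.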
For the variant C24A U26A C31A C55A U64C, the yeast fitness was ≤ 0.5. Consider G23C C46U C62U, for which the yeast fitness stood at 0.592. The result for G23C C24U A37C G50C reads ≤ 0.5; that for C24G C27A A45C C62G C66U, ≤ 0.5.

For the variant C24A A36G C61U, the yeast fitness is ≤ 0.5. Take G23C C61U C66G A70U: the yeast fitness was 0.562. In the case of G23C C27U C29U G51A, the yeast fitness turned out to be 0.645. The value for C24A C30U A65G C66U was ≤ 0.5; that for G23C G58U was 0.565; that for G23C G58A was 0.6. The value for C24G A37G A43U C62G was 0.77; that for C24G C27U C33U G52C A65G was ≤ 0.5; that for G23C G38A C61U was 0.578. The value for C24A G39C G51A G63A was ≤ 0.5. For C24G C31G A36G G44A A69G, the yeast fitness is ≤ 0.5.

On to G23C C31G G50A, for which the yeast fitness is ≤ 0.5. The result for C24G C31U C55A reads ≤ 0.5; that for G23C C27A A57U A69U, ≤ 0.5.

As to G23C C30G, the yeast fitness is 0.511. Take C24G A42C C66U: the yeast fitness was ≤ 0.5. The value for G23C U47G was 0.626; that for C24G A36C C55U was ≤ 0.5. The result for C24G C34U U35A A65U reads 0.578; that for C24G C27U A40U U59C, ≤ 0.5; that for C24A C31G C60U, ≤ 0.5. The result for C24G C33G U53C C55U reads 0.567; that for C24G G25A, 0.852; that for C24G C30G G39A, 0.593. For C24A A45G C61U, the yeast fitness is ≤ 0.5. For the variant C24A C55A C62U A65C, the yeast fitness was determined as 0.529.

For C24A C30U A45G U54C A57U C62U, the yeast fitness was 0.548. The value for C24A A43G G63U U64A was ≤ 0.5; that for C24G C33U A37U G67A was ≤ 0.5. The result for G23C C27G C31G reads 0.608. The result for G23C C61U A70U reads 0.6. Take G23C U26C: the yeast fitness stood at 0.624. Turning to C24A A40U A43U C61G G68U, the yeast fitness was 0.597.

For the variant C24G C33U A37U C49G U64C, the yeast fitness was ≤ 0.5.

In the case of C24A C33A, the yeast fitness stood at 0.587. For C24A C33U, the yeast fitness was 0.601. For C24A C33G, the yeast fitness turned out to be 0.705. The result for C24A G39A C60A C66U reads ≤ 0.5; that for C24A U26G A43C C60U C62G G63A C66G A69G, ≤ 0.5.

As for C24A A36G A43G, the yeast fitness was ≤ 0.5. The value for C24A C62U A70C was ≤ 0.5; that for C24A C62U A70U was 0.543.

Take C24G C27U A40U A57G C62G: the yeast fitness was ≤ 0.5. Take C24G C30A C62G: the yeast fitness was ≤ 0.5. As to C24A C66G, the yeast fitness stood at 0.548. As to C24G C27U C33U G50C A69U, the yeast fitness was ≤ 0.5.

Consider C24A C29U G67U, for which the yeast fitness was 0.591. With G23C C31U, the yeast fitness was found to be 0.579. Take C24A C61U: the yeast fitness came to 0.718. For C24G A36G A57C C61U, the yeast fitness is ≤ 0.5. The result for C24G A36C U54G reads ≤ 0.5. The result for C24A U28C C61A reads ≤ 0.5; that for G23U, 0.779. As for C24G A36C C49U A70C, the yeast fitness is ≤ 0.5. The value for C24A G25A U35A was ≤ 0.5. The value for C24G C34G G44C was ≤ 0.5; that for G23C U26C C46G C55U was ≤ 0.5. The value for G23C G25A was 0.818; that for C24G C49G C55A was ≤ 0.5; that for C24A C27G C61U was 0.575. For the variant G23C U26C A37G A40G A42G U64C, the yeast fitness was ≤ 0.5. The result for C24G C33U U47G reads ≤ 0.5; that for G23C C24U A57C G63A C66G, ≤ 0.5. For the variant C24G C29U G51C, the yeast fitness was 0.576. The result for G23C G25A G48C reads 0.594. The value for C24G C31A C33U U35A A57G was 0.529; that for C24A C31U A45U A69U was ≤ 0.5. Take C24G C27U C62U A70U: the yeast fitness is ≤ 0.5. In the case of C24G C30G C31U U35A A36U G44A G63C, the yeast fitness amounted to 0.86. The value for G23C C24U A37C U53C was ≤ 0.5; that for G23C C33G C46A C66A was 0.596; that for G23C U28A was 0.559. The value for G23C U26G C33G A45C was ≤ 0.5; that for G23U C49U C55A C66U was ≤ 0.5; that for C24G C66A was 0.576. The value for C24G C31A A42G A43U was ≤ 0.5; that for C24G C27A was 0.616; that for C24G C27U was 0.73. For C24G A43G, the yeast fitness is 0.573. The result for C24G C27U C33U G50C G63A G68A reads 0.528; that for C24G A36C, 0.531. The result for C24G A36U reads ≤ 0.5; that for C24A C33A C49U A69U, ≤ 0.5. The result for C24G A40G A43G reads ≤ 0.5; that for C24A G68U, 0.654; that for G23C G50C G52A, 0.698. Take C24A G48A U53G G67C: the yeast fitness was ≤ 0.5. The result for C24G A40G reads 0.647; that for C24G A40C, 0.601; that for C24G A42G A43U U47A, 0.635. The value for C24A C34A A37G A57G A65G was 0.544; that for C24G C55U G67C was ≤ 0.5; that for C24A G48A U53G was ≤ 0.5. Regarding C24A C60G, the yeast fitness was found to be 0.51. The value for C24A C27G C29A A70G was ≤ 0.5. The result for C24G C30U C46A reads 0.616; that for C24G C33U A70G, ≤ 0.5.

With C24A C61A G67A, the yeast fitness was ≤ 0.5. The result for C24G C30G G39A G52A C55U reads ≤ 0.5; that for C24G C33U C61A A69U, ≤ 0.5. The result for C24G C30U C31U C61U G67C reads ≤ 0.5; that for G23C U54C, 0.502. Turning to C24A A37C G38A, the yeast fitness is 0.61.

C24G C31G A43U: the yeast fitness was 0.596. The value for C24A C29A A40U A43G C49G was ≤ 0.5. The value for G23C C49G G63A was ≤ 0.5; that for C24G A37G G67C was 0.549.

G23C U53A: the yeast fitness stood at 0.55. C24A U47G G58A C62A: the yeast fitness was ≤ 0.5. Take G23U A36C C46U G50C G67C: the yeast fitness was ≤ 0.5.

G23C C30G A37U A45C C46G: the yeast fitness is ≤ 0.5. The value for G23C U28G G41A A42U U59A was ≤ 0.5. The value for C24G C29G A37G G52A C62U was ≤ 0.5. On to C24G C30A G44C U47C, for which the yeast fitness worked out at 0.567. Consider G23C C46U G67A, for which the yeast fitness was 0.564. Take G23C G68A A69U: the yeast fitness is ≤ 0.5. With C24A A36G A37G, the yeast fitness was ≤ 0.5. Take G23C C46U A70U: the yeast fitness was 0.622. As for C24G C29U G51C A70U, the yeast fitness was ≤ 0.5.

With G23C U28A A65G, the yeast fitness is ≤ 0.5. The value for C24G C29G C33U was ≤ 0.5; that for C24G G25A C31G was 0.703; that for C24A C33A C46U C60G was ≤ 0.5. The result for C24G C29A A43U G68C reads 0.561; that for C24A C29U C61G, ≤ 0.5; that for C24A C30U A45G, ≤ 0.5.

In the case of C24A U26C U54A C60U A69C, the yeast fitness was 0.819.

As to G23C C60G C61U G68A, the yeast fitness is ≤ 0.5. For the variant C24A A36G A42G A43G G48A, the yeast fitness is ≤ 0.5. Turning to C24A C29G U32G G38A U47A, the yeast fitness was ≤ 0.5. As for C24G C31A C66U, the yeast fitness was ≤ 0.5. Turning to C24G A69C, the yeast fitness came to 0.617. Regarding C24A A45G A65U, the yeast fitness came out at 0.552. The result for C24G G25A A45G C60A reads ≤ 0.5; that for C24A U26A, 0.57. G23U U54G: the yeast fitness was ≤ 0.5. The result for C24G C30U G44C reads ≤ 0.5; that for G23C G39C A70U, ≤ 0.5; that for C24A A43C, 0.55. Take C24A A43G: the yeast fitness amounted to 0.597. On to C24A G41A G44A U53A C66U, for which the yeast fitness is ≤ 0.5.

As for C24G A37G C61U, the yeast fitness is ≤ 0.5. The value for G23C G63C was 0.594. The value for G23C G63A was 0.51. The value for G23C C24G C34U G39A A45C was ≤ 0.5. Take G23C C60G C61U: the yeast fitness is ≤ 0.5.

On to C24A C34U A40C, for which the yeast fitness was ≤ 0.5. Consider C24A C55A A65G, for which the yeast fitness is ≤ 0.5. The result for G23C G48A U64A A65U reads ≤ 0.5. On to C24A C33G C34U G58C C62U, for which the yeast fitness is ≤ 0.5. Take C24G C31U G50C C60G G63A: the yeast fitness stood at 0.545. The value for G23C C66G was ≤ 0.5; that for G23C C66A was ≤ 0.5. In the case of C24A U26A C55A, the yeast fitness was ≤ 0.5.

With C24A A65U, the yeast fitness turned out to be 0.549. The result for C24A A65G reads 0.654; that for C24G C30A G44C U47C U59A A69C A70C, 0.884. In the case of C24A G44C C49A C60U A69C, the yeast fitness stood at 0.599. The value for C24A C33A C34A C62A was ≤ 0.5. The result for C24A U26G C61U reads ≤ 0.5; that for C24G C31G A36G A65U, ≤ 0.5; that for G23C G25C C55G, ≤ 0.5. The value for C24G C34G was 0.55.
